An excerpt weighted towards active compounds, which were near 3.5% of everything screened.
MrgX1 antagonist = antagonists of human MrgX1 receptor, primary screen, HEK293 cells, Fluo-4 calcium flux. Mas-related G-protein coupled receptor member X1 (Homo sapiens), Q96LB2. BAM8-22 antagonism; hits give low values. B-score at 10 µM. hit rate 1.3% among 310,000. AID 588676, 2011;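 active = calcium-response B-score plate-corrected more than 3 library SD below zero, starting fluorescence within 5 deviations, no agonist response on first addition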;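 note: peak minus trough fluorescence over baseline after final BAM8-22 challenge near maximal dose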
Target sequence (Q96LB2 whole entry, looked up): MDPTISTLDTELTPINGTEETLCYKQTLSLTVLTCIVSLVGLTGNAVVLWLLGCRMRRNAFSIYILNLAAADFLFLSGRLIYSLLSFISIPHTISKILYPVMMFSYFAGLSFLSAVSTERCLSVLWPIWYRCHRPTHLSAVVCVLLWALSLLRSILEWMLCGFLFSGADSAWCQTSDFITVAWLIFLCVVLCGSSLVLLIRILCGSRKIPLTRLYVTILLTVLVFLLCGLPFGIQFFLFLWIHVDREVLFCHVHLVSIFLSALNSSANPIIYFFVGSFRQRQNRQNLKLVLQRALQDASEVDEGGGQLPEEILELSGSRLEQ
MrgX1 PAM = positive allosteric modulators of MrgX1, primary screen, HEK293 cells, Fluo-4 calcium flux. B-score at 10 µM. FDSS; hits give high values. AID 588675, 2011. hit rate 0.63% among 310,000. Mas-related G-protein coupled receptor member X1 (Homo sapiens), Q96LB2;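 active = plate-corrected calcium response at least 3 library SD above typical, normal starting fluorescence, not activating the receptor alone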;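 note: compound read alongside a low EC10 to EC30 dose of BAM8-22 agonist; peak minus trough fluorescence over baseline measured at the second addition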
RGS4 block = RGS4 inhibitors, primary screen, cell-based, HEK293 M3R inducible RGS4, calcium flux | Regulator of G-protein signaling 4 (Homo sapiens), P49798 | Fluo-4 calcium flux; hits give high values; triggered by carbachol at its EC20 | B-score at 10 µM | hit rate 0.45% among 310,000;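 active = B-score, a plate-corrected calcium signal, over three deviations above library mean, with baseline fluorescence within five deviations of library mean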;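 note: RGS4 expression induced by doxycycline in cells with stable M3 receptor; B-score is computed from the integrated fluorescence ratio over baseline after carbachol; higher B-score means a larger calcium signal and so more RGS4 inhibition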
Target sequence (P49798 whole entry, looked up): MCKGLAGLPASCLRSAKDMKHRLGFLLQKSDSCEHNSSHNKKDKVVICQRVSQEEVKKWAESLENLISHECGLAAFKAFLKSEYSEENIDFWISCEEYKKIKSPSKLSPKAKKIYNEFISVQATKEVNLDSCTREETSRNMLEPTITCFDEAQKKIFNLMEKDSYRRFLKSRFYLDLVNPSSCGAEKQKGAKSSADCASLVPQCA
RGS4 pot = RGS4 potentiators or activators, primary screen, cell-based, HEK293 M3R inducible RGS4, calcium flux | carbachol calcium flux Fluo4; hits give low values | B-score at 10 µM | hit rate 0.92% among 310,000;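 active = B-score of the integrated calcium signal more than 4 SD below the library mean, with starting fluorescence not abnormally high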;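 note: negative B-score means reduced calcium response which marks RGS4 activation or potentiation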
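Test system: HEK293 cells with stable M3R and inducible RGS4; also added: carbachol at ECmax as muscarinic agonist stimulus; schedule: dye loading 30 min 37 °C, buffer rest 30 min RT; technique: kinetic calcium fluorescence imaging with Fluo4-AM dye, 2 µM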
MrgX1 agonist = agonists of human MrgX1 receptor, primary screen, HEK293 cells, Fluo-4 calcium flux | hit rate 0.44% among 310,000 | Fluo-4 calcium fluorescence, agonist mode; hits give high values | AID 588627, 2011 | B-score at 10 µM | Mas-related G-protein coupled receptor member X1 (Homo sapiens), Q96LB2;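 active = calcium response B-score plate-corrected fluorescence ratio at least 3 library SD, with starting fluorescence B-score inside 5 SD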
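Test system: HEK293 cells stably expressing human MrgX1 receptor; Input: fifteen thousand cells per well; Dosing: compound delivered in addition one of three; Schedule: overnight seeding, then 1 h dark dye loading; Technique: Fluo-4 NW calcium fluorescence; Measure: B-scored fluorescence response ratio; Controls: positive and negative controls per plate.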
RGS4 block valid = enhanced carbachol calcium response, M3R/RGS4 cells, RGS4 inhibitor project, cell-based, validation screen, HEK293 M3R/RGS4, calcium flux | shares compounds with RGS4 block | carbachol calcium Fluo-4 fluorescence; carbachol added at its EC20; 0 = buffer wells, 100 = carbachol control | calcium response, % at 10 µM | hit rate 65% among 1,700 | AID 492999, 2010;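 active = duplicate-averaged calcium response above the buffer-only control mean plus 5 SD of those controls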;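 note: integrated fluorescence ratio F max minus min over baseline F0; higher response in RGS4-induced cells means RGS4 inhibition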
M3R Ca ctr = carbachol calcium response in non-induced M3R cells, confirmation, counter-screen for RGS4 inhibitor project, cell-based, HEK293 M3R; shares compounds with RGS4 block; carbachol calcium Fluo-4; submaximal (EC20) carbachol stimulus; buffer wells 0%, carbachol control wells 100%; activity (percent), % at 10 µM; hit rate 20% among 1,900; AID 493000, 2010; call rule not given here;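 note: RGS4 induction absent so cells express M3R without RGS4; higher means more calcium signal and flags a non-specific hit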
RGS4 inh ctr2 = second RGS4 inhibitor counter-screen in uninduced cells lacking carbachol; calcium response (agonist-mode artifact), % at 10 µM; AID 493001; shares compounds with RGS4 block; HEK293 M3R/RGS4 non-induced, Fluo-4 calcium, no carbachol; normalised: buffer wells 0%, carbachol wells 100%; hit rate 22% among 1,900;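 active = duplicate-averaged calcium rise in uninduced cells above buffer wells' mean plus 5 SD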
* = called active by the depositor; i = inactive; · = no result given.

SMILES	MrgX1 antagonist	MrgX1 PAM	RGS4 block	RGS4 pot	MrgX1 agonist	RGS4 block valid	M3R Ca ctr	RGS4 inh ctr2
O=C(CCCCCNc1nc(=S)[nH]c2ccccc12)NCCc1c[nH]c2ccccc12	i	i	i	i	i	·	·	·
Oc1c(Br)cccc1/C=N/c1ncn[nH]1	i	i	4.7*	i	i	7.5%*	i	i
CCCN(C(=O)Cc1c(C(=O)O)n(C)c2ccccc12)c1cccc(C)c1	i	i	6.2*	i	i	12%*	68%*	12%*
Cc1cc(C(=O)Nc2ccc3c(c2)OCO3)cs1	i	i	i	i	i	·	·	·
Cc1ccc(-c2ccc(/C=C3\C(=O)ON=C3c3ccccc3)o2)c([N+](=O)[O-])c1	-6.3*	i	12*	i	i	i	i	14%*
COc1ccc2ccc(O)c(CN(C)CC(=O)Nc3ccccc3C(F)(F)F)c2c1	i	i	i	i	i	·	·	·
CC1CCCN(Cc2c(O)ccc3c(=O)c(-c4nc5ccccc5s4)c(N)oc23)C1 (stereo not given)	i	i	5*	i	i	16%*	i	i
Cc1ccc(N(CC(=O)NC2CCCCC2)S(=O)(=O)c2c(C)noc2C)cc1	i	i	i	i	i	·	·	·
CC(C)(C)C1CCc2nc(NC(=O)Cc3cn4ccsc4n3)sc2C1 (stereo not given)	i	i	7.1*	i	i	16%*	i	i
Cc1[nH]nc2c1C(c1ccc(-c3ccccc3C#N)o1)C(C#N)=C(N)O2 (stereo not given)	i	i	9.8*	i	i	24%*	i	8.5%*
O=C(/C=C/c1ccccn1)c1cc(Br)ccc1O	i	i	7*	i	i	12%*	36%*	i
COc1ccc(/C=C/C(O)=C2/C(=O)N(C)C3(C)CC2c2ccccc2O3)cc1 (stereo not given)	i	i	i	i	i	·	·	·
N#C/C(=C\c1ccc(OC(F)F)cc1)C(=O)N1CCCCC1	i	i	5.8*	i	i	16%*	i	i
CCc1nc(C)ccc1OCC(=O)N1CCc2c([nH]c3ccccc23)C1c1ccccn1 (stereo not given)	i	i	i	i	i	·	·	·
NNC(=O)c1nc[nH]c1C(=O)Nc1ccccn1	i	i	15*	i	i	5.0%*	i	i
CCOC(=O)C1=C(C)Nc2nc(=S)[nH]n2C1c1ccc(Cl)cc1 (stereo not given)	·	·	9.2*	i	·	14%*	35%*	18%*
O=C(NCc1ccccc1)c1ccc2c(=O)[nH]c3c(C(=O)NCC4CCCO4)sc(=S)n3c2c1 (stereo not given)	i	i	i	i	i	·	·	·
Nn1c(Nc2ccccc2)nc2sc3c(c2c1=O)CCC3	·	·	4.8*	i	·	14%*	i	i
O=C(CCN1CCOCC1)c1ccc(Cl)cc1	i	i	12*	i	i	17%*	56%*	25%*
Cc1ccc(-c2nnc(N3CCCCC3)c3ccccc23)cc1	i	i	i	i	i	·	·	·
Cc1ccc(C(=O)OCC(=O)NN2C(=O)NC3(CCC(C)CC3)C2=O)cc1 (stereo not given)	i	i	i	i	i	·	·	·
O=C(NCc1ccccc1)C(=O)Nc1nccs1	i	i	i	i	i	·	·	·
Cc1cc(C)n2nc3ccccc3c2n1	i	i	i	i	i	·	·	·
COC(=O)/C(=C/c1c[nH]c2ccccc12)[N+](=O)[O-]	i	i	21*	i	34*	18%*	35%*	20%*
O=c1[nH]c(/C=C/c2ccccc2)c([N+](=O)[O-])c(=O)[nH]1	i	i	5.7*	i	i	22%*	i	i
SMILES	MrgX1 antagonist	MrgX1 PAM	RGS4 block	RGS4 pot	MrgX1 agonist	RGS4 block valid	M3R Ca ctr	RGS4 inh ctr2
O=C1Nc2ccc(S(=O)(=O)N3CCCC3C(=O)O)c3cccc1c23 (stereo not given)	i	i	5.5*	i	i	i	i	i
CCC(=O)N(CCO)Cc1cc2ccc(C)c(C)c2[nH]c1=O	i	i	i	i	i	·	·	·
Cc1ccc(Nc2nc(N)nc(CN3CCN(Cc4ccc5c(c4)OCO5)CC3)n2)cc1	i	i	i	i	i	i	i	i
COc1ccc(N=Cc2c(OC)ccc3ccccc23)cc1	i	i	i	i	i	·	·	·
Clc1ccc(N=c2ssnc2Cl)cc1	i	i	i	i	i	·	·	·
CN(c1ccccc1)c1ccc(/C=C/[N+](=O)[O-])cc1	i	i	6.1*	i	i	32%*	i	108%*
C=CCNC(=O)COC(=O)c1nc2nccc(C)n2n1	i	i	i	i	i	·	i	i
CCOP(=O)(OCC)C(NC(=O)Nc1c(C)cc(C)cc1C)c1ccccc1 (stereo not given)	i	i	i	i	i	·	·	·
CCOc1ccccc1N(CC(=O)NC1CCCC1)S(=O)(=O)c1ccc(C)cc1	i	i	i	i	i	·	·	·
Nc1ccc2nc(-c3ccccc3)sc2c1	i	i	i	i	i	·	·	·
Fc1cccc(CN2CCN(c3nc4nonc4nc3NC3CC3)CC2)c1	i	i	i	i	i	·	·	·
